Source: ChEMBL document CHEMBL4689842, “EUbOPEN Chemogenomics Library wave 1” (2021)

Test system: Fibroblast
Assay: Multiplex assay against human fibroblast
Type: toxicity, cell-based
How it was run: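 Per cents of healthy-nucleus cells form the tubulin, mitochondrial-mass and membrane-permeability phenotype values. Live cells were stained at seeding with Hoechst33342, BioTracker Green Microtubule Cytoskeleton Dye, MitoTracker Red and Annexin V Alexa Fluor 680. After compound addition they were imaged on a CQ1 microscope at 37°C and 5% CO2, and CellPathfinder machine-learning gating split them into Hoechst high-intensity objects or normal cells, normal cells into healthy, pyknosed or fragmented nuclei, and pyknosed cells into mitotic or apoptotic.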

[1] = 12 h, 1 µM, compound concentration 1 uM, replicate 1
[2] = 12 h, 1 µM, compound concentration 1 uM, replicate 2
[3] = 12 h, 10 µM, compound concentration 10 uM, replicate 1
[4] = 12 h, 10 µM, compound concentration 10 uM, replicate 2
[5] = 24 h, 1 µM, compound concentration 1 uM, replicate 1
[6] = 24 h, 1 µM, compound concentration 1 uM, replicate 2
[7] = 24 h, 10 µM, compound concentration 10 uM, replicate 1
[8] = 24 h, 10 µM, compound concentration 10 uM, replicate 2
[9] = 48 h, 1 µM, compound concentration 1 uM, replicate 1
[10] = 48 h, 1 µM, compound concentration 1 uM, replicate 2
[11] = 48 h, 10 µM, compound concentration 10 uM, replicate 1
[12] = 48 h, 10 µM, compound concentration 10 uM, replicate 2

In the case of `Cc1ccccc1C(c1ccccc1C)N1C2CCC1CC(O)(c1ccccc1)C2` (stereo not drawn), the “Population Apoptotic (%)” value [1] is reported as 68%, the “Population Fragmented Nuclei (%)” value [1] is reported as 14% and the “Population Healthy Nuclei (%)” value [1] is reported as 40%. The “Population Mitotic Cells (%)” value [1] was 31%, the “Population Normal (%)” value [1] was 84% and the “Population Pyknosed Nuclei (%)” value [1] was 44%. For the same compound, the “Total Cell Count” value [1] was 127, the “Population Apoptotic (%)” value [2] was 50% and the “Population Fragmented Nuclei (%)” value [2] was 9%. For the same compound, the “Population Healthy Nuclei (%)” value [2] was 81%, the “Population Hoechst High Intensity Objects (%)” value [2] was 9% and the “Population Mitotic Cells (%)” value [2] was 50%. The “Population Normal (%)” value [2] was 90%, the “Population Pyknosed Nuclei (%)” value [2] was 9% and the “Total Cell Count” value [2] was 80. The “Population Apoptotic (%)” value [3] was 63%, the “Population Fragmented Nuclei (%)” value [3] was 23% and the “Population Healthy Nuclei (%)” value [3] was 44%. For the same compound, the “Population Mitotic Cells (%)” value [3] was 36%, the “Population Normal (%)” value [3] was 85% and the “Population Pyknosed Nuclei (%)” value [3] was 32%. For the same compound, the “Total Cell Count” value [3] was 161, the “Population Apoptotic (%)” value [4] was 40% and the “Population Healthy Nuclei (%)” value [4] was 81%. For the same compound, the “Population Mitotic Cells (%)” value [4] was 60%, the “Population Normal (%)” value [4] was 86% and the “Total Cell Count” value [4] was 71. The “Population Apoptotic (%)” value [5] was 62%, the “Population Healthy Nuclei (%)” value [5] was 55% and the “Population Hoechst High Intensity Objects (%)” value [5] was 20%. For the same compound, the “Population Mitotic Cells (%)” value [5] was 37%, the “Population Normal (%)” value [5] was 79% and the “Population Pyknosed Nuclei (%)” value [5] was 28%. The “Total Cell Count” value [5] was 107, the “Population Fragmented Nuclei (%)” value [6] was 9% and the “Population Healthy Nuclei (%)” value [6] was 77%. For the same compound, the “Population Hoechst High Intensity Objects (%)” value [6] was 4%, the “Population Mitotic Cells (%)” value [6] was 80% and the “Population Normal (%)” value [6] was 95%. For the same compound, the “Total Cell Count” value [6] was 89, the “Population Apoptotic (%)” value [7] was 47% and the “Population Fragmented Nuclei (%)” value [7] was 23%. The “Population Healthy Nuclei (%)” value [7] was 47%, the “Population Hoechst High Intensity Objects (%)” value [7] was 8% and the “Population Mitotic Cells (%)” value [7] was 52%. For the same compound, the “Population Normal (%)” value [7] was 91%, the “Population Pyknosed Nuclei (%)” value [7] was 28% and the “Total Cell Count” value [7] was 159. The “Population Apoptotic (%)” value [8] was 50%, the “Population Fragmented Nuclei (%)” value [8] was 20% and the “Population Healthy Nuclei (%)” value [8] was 65%. The “Population Mitotic Cells (%)” value [8] was 50%, the “Population Normal (%)” value [8] was 93% and the “Total Cell Count” value [8] was 85. For the same compound, the “Population Apoptotic (%)” value [9] was 61%, the “Population Fragmented Nuclei (%)” value [9] was 30% and the “Population Healthy Nuclei (%)” value [9] was 51%. The “Population Hoechst High Intensity Objects (%)” value [9] was 16%, the “Population Mitotic Cells (%)” value [9] was 38% and the “Population Normal (%)” value [9] was 83%. The “Total Cell Count” value [9] was 121, the “Population Apoptotic (%)” value [10] was 0% and the “Population Fragmented Nuclei (%)” value [10] was 60%. The “Population Healthy Nuclei (%)” value [10] was 40%, the “Population Hoechst High Intensity Objects (%)” value [10] was 0% and the “Population Mitotic Cells (%)” value [10] was 0%. The “Population Normal (%)” value [10] was 100%, the “Population Pyknosed Nuclei (%)” value [10] was 0% and the “Total Cell Count” value [10] was 5. The “Population Apoptotic (%)” value [11] was 40%, the “Population Fragmented Nuclei (%)” value [11] was 30% and the “Population Healthy Nuclei (%)” value [11] was 59%. For the same compound, the “Population Mitotic Cells (%)” value [11] was 60%, the “Population Normal (%)” value [11] was 92% and the “Population Pyknosed Nuclei (%)” value [11] was 9%. For the same compound, the “Total Cell Count” value [11] was 170, the “Population Apoptotic (%)” value [12] was 100% and the “Population Fragmented Nuclei (%)” value [12] was 35%. For the same compound, the “Population Healthy Nuclei (%)” value [12] was 62%, the “Population Hoechst High Intensity Objects (%)” value [12] was 4% and the “Population Mitotic Cells (%)” value [12] was 0%. For the same compound, the “Population Normal (%)” value [12] was 95%, the “Population Pyknosed Nuclei (%)” value [12] was 1% and the “Total Cell Count” value [12] was 118.
For `CCc1ccc(OCc2ccccc2C(=O)Nc2ccc3nc(C)cc(N)c3c2)cc1.Cl`, the “Population Apoptotic (%)” value [1] was 67%, the “Population Fragmented Nuclei (%)” value [1] was 31% and the “Population Healthy Nuclei (%)” value [1] was 33%. The “Population Hoechst High Intensity Objects (%)” value [1] was 11%, the “Population Membrane Permeable-Phenotype (%)” value [1] was 9% and the “Population Mitochondria Different-Phenotype (%)” value [1] was 44%. The “Population Mitotic Cells (%)” value [1] was 32%, the “Population Normal (%)” value [1] was 88% and the “Population Pyknosed Nuclei (%)” value [1] was 35%. The “Population Tubulin-Different-Phenotype (%)” value [1] was 63%, the “Total Cell Count” value [1] was 177 and the “Population Apoptotic (%)” value [2] was 71%. The “Population Fragmented Nuclei (%)” value [2] was 33%, the “Population Hoechst High Intensity Objects (%)” value [2] was 16% and the “Population Membrane Permeable-Phenotype (%)” value [2] was 28%. For the same compound, the “Population Mitochondria Different-Phenotype (%)” value [2] was 92%, the “Population Mitotic Cells (%)” value [2] was 28% and the “Population Normal (%)” value [2] was 84%. The “Population Pyknosed Nuclei (%)” value [2] was 33%, the “Population Tubulin-Different-Phenotype (%)” value [2] was 85% and the “Total Cell Count” value [2] was 68. The “Population Apoptotic (%)” value [3] was 26%, the “Population Fragmented Nuclei (%)” value [3] was 15% and the “Population Healthy Nuclei (%)” value [3] was 18%. The “Population Hoechst High Intensity Objects (%)” value [3] was 22%, the “Population Membrane Permeable-Phenotype (%)” value [3] was 16% and the “Population Mitochondria Different-Phenotype (%)” value [3] was 55%. For the same compound, the “Population Mitotic Cells (%)” value [3] was 73%, the “Population Normal (%)” value [3] was 77% and the “Population Pyknosed Nuclei (%)” value [3] was 65%. For the same compound, the “Population Tubulin-Different-Phenotype (%)” value [3] was 88%, the “Total Cell Count” value [3] was 125 and the “Population Apoptotic (%)” value [4] was 76%. The “Population Fragmented Nuclei (%)” value [4] was 8%, the “Population Healthy Nuclei (%)” value [4] was 14% and the “Population Hoechst High Intensity Objects (%)” value [4] was 12%. The “Population Membrane Permeable-Phenotype (%)” value [4] was 100%, the “Population Mitochondria Different-Phenotype (%)” value [4] was 100% and the “Population Mitotic Cells (%)” value [4] was 23%. The “Population Normal (%)” value [4] was 87%, the “Population Pyknosed Nuclei (%)” value [4] was 77% and the “Population Tubulin-Different-Phenotype (%)” value [4] was 100%. For the same compound, the “Total Cell Count” value [4] was 50, the “Population Apoptotic (%)” value [5] was 79% and the “Population Fragmented Nuclei (%)” value [5] was 32%. For the same compound, the “Population Healthy Nuclei (%)” value [5] was 22%, the “Population Hoechst High Intensity Objects (%)” value [5] was 13% and the “Population Membrane Permeable-Phenotype (%)” value [5] was 10%. For the same compound, the “Population Mitochondria Different-Phenotype (%)” value [5] was 60%, the “Population Mitotic Cells (%)” value [5] was 20% and the “Population Normal (%)” value [5] was 86%. The “Population Pyknosed Nuclei (%)” value [5] was 45%, the “Population Tubulin-Different-Phenotype (%)” value [5] was 86% and the “Total Cell Count” value [5] was 158. For the same compound, the “Population Apoptotic (%)” value [6] was 83%, the “Population Fragmented Nuclei (%)” value [6] was 25% and the “Population Healthy Nuclei (%)” value [6] was 28%. The “Population Hoechst High Intensity Objects (%)” value [6] was 17%, the “Population Membrane Permeable-Phenotype (%)” value [6] was 27% and the “Population Mitochondria Different-Phenotype (%)” value [6] was 90%. For the same compound, the “Population Mitotic Cells (%)” value [6] was 16%, the “Population Normal (%)” value [6] was 82% and the “Population Pyknosed Nuclei (%)” value [6] was 46%. For the same compound, the “Population Tubulin-Different-Phenotype (%)” value [6] was 63%, the “Total Cell Count” value [6] was 92 and the “Population Apoptotic (%)” value [7] was 40%. For the same compound, the “Population Fragmented Nuclei (%)” value [7] was 25%, the “Population Healthy Nuclei (%)” value [7] was 48% and the “Population Hoechst High Intensity Objects (%)” value [7] was 50%. For the same compound, the “Population Membrane Permeable-Phenotype (%)” value [7] was 16%, the “Population Mitochondria Different-Phenotype (%)” value [7] was 37% and the “Population Mitotic Cells (%)” value [7] was 60%. For the same compound, the “Population Normal (%)” value [7] was 49%, the “Population Pyknosed Nuclei (%)” value [7] was 25% and the “Population Tubulin-Different-Phenotype (%)” value [7] was 97%. The “Total Cell Count” value [7] was 155, the “Population Apoptotic (%)” value [8] was 70% and the “Population Fragmented Nuclei (%)” value [8] was 15%. The “Population Healthy Nuclei (%)” value [8] was 38%, the “Population Hoechst High Intensity Objects (%)” value [8] was 31% and the “Population Membrane Permeable-Phenotype (%)” value [8] was 47%. For the same compound, the “Population Mitochondria Different-Phenotype (%)” value [8] was 94%, the “Population Mitotic Cells (%)” value [8] was 30% and the “Population Normal (%)” value [8] was 68%. The “Population Pyknosed Nuclei (%)” value [8] was 45%, the “Population Tubulin-Different-Phenotype (%)” value [8] was 94% and the “Total Cell Count” value [8] was 47. The “Population Apoptotic (%)” value [9] was 90%, the “Population Fragmented Nuclei (%)” value [9] was 46% and the “Population Healthy Nuclei (%)” value [9] was 20%. For the same compound, the “Population Hoechst High Intensity Objects (%)” value [9] was 20%, the “Population Membrane Permeable-Phenotype (%)” value [9] was 40% and the “Population Mitochondria Different-Phenotype (%)” value [9] was 32%. The “Population Mitotic Cells (%)” value [9] was 9%, the “Population Normal (%)” value [9] was 79% and the “Population Pyknosed Nuclei (%)” value [9] was 33%. The “Population Tubulin-Different-Phenotype (%)” value [9] was 72%, the “Total Cell Count” value [9] was 157 and the “Population Apoptotic (%)” value [10] was 84%. The “Population Fragmented Nuclei (%)” value [10] was 51%, the “Population Healthy Nuclei (%)” value [10] was 25% and the “Population Hoechst High Intensity Objects (%)” value [10] was 16%. For the same compound, the “Population Membrane Permeable-Phenotype (%)” value [10] was 30%, the “Population Mitochondria Different-Phenotype (%)” value [10] was 55% and the “Population Mitotic Cells (%)” value [10] was 15%. For the same compound, the “Population Normal (%)” value [10] was 83%, the “Population Pyknosed Nuclei (%)” value [10] was 23% and the “Population Tubulin-Different-Phenotype (%)” value [10] was 70%. The “Total Cell Count” value [10] was 96, the “Population Fragmented Nuclei (%)” value [11] was 68% and the “Population Healthy Nuclei (%)” value [11] was 28%. For the same compound, the “Population Hoechst High Intensity Objects (%)” value [11] was 47%, the “Population Membrane Permeable-Phenotype (%)” value [11] was 4% and the “Population Mitochondria Different-Phenotype (%)” value [11] was 68%. The “Population Normal (%)” value [11] was 52%, the “Population Pyknosed Nuclei (%)” value [11] was 2% and the “Population Tubulin-Different-Phenotype (%)” value [11] was 86%. The “Total Cell Count” value [11] was 146, the “Population Apoptotic (%)” value [12] was 100% and the “Population Fragmented Nuclei (%)” value [12] was 86%. For the same compound, the “Population Healthy Nuclei (%)” value [12] was 8%, the “Population Hoechst High Intensity Objects (%)” value [12] was 39% and the “Population Membrane Permeable-Phenotype (%)” value [12] was 0%. For the same compound, the “Population Mitochondria Different-Phenotype (%)” value [12] was 50%, the “Population Mitotic Cells (%)” value [12] was 0% and the “Population Normal (%)” value [12] was 60%. The “Population Pyknosed Nuclei (%)” value [12] was 4%, the “Population Tubulin-Different-Phenotype (%)” value [12] was 50% and the “Total Cell Count” value [12] was 38.
